From ChEMBL document CHEMBL3098058, “Imidazole-derived agonists for the neurotensin 1 receptor” (Bioorg Med Chem Lett, 2014)
Values after ≈ are worked out from the molar mass of the structure shown. Active and inactive are the calls of the source. The rule behind the calls is not given here.

Columns and labels:
[1] = target: T1, Neurotensin receptor type 1 (Homo sapiens, UniProt P30989); experiment: Agonist activity at NTR1 in human U2OS cells after 1 hr by beta-arrestin GFP reporter gene assay relative to NT peptide; type: cell-based
Method in brief: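 U2OS cells expressing NTR1 and a fluorescent β-arrestin reporter, imaged by high-content imaging of receptor–arrestin complex location after activation. EC50 and Emax are calculated relative to the efficacy of NT peptide at a saturating 100 nM.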
Target sequence in this assay (P30989 whole entry): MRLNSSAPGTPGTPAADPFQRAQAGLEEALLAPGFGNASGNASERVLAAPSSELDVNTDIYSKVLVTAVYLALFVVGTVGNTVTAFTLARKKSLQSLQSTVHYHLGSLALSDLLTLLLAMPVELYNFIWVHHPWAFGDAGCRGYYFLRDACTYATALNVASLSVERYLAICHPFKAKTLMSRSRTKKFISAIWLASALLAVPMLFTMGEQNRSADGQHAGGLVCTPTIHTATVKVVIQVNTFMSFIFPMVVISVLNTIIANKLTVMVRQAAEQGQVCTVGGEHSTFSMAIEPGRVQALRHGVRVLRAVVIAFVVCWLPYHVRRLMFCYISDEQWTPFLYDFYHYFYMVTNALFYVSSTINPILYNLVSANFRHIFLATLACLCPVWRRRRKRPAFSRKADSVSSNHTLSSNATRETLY

[2] = target: T1, Neurotensin receptor type 1; experiment: Agonist activity at NTR1 in human U2OS cells after 1 hr by beta-arrestin GFP reporter gene assay; type: cell-based
Method in brief: (§1)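 High-content imaging in U2OS cells expressing the receptor of interest (NTR1, NTR2 or GPR35) plus a β-arrestin fluorescent reporter. The read-out is the location of the receptor–arrestin complex after receptor activation.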
Target sequence in this assay (P30989 whole entry): as above

[3] = target: T1, Neurotensin receptor type 1; experiment: Ratio of EC50 for NTR1 in human U2OS cells to EC50 for NTR1 (unknown origin) expressed in CHO cells assessed as Ca2+ mobilization; type: functional, cell-based
Target sequence in this assay (P30989 whole entry): as above

Mu-type opioid receptor = Mu-type opioid receptor (Homo sapiens, UniProt P35372); experiment: Inhibition of MOR (unknown origin)
Mu-type opioid receptor, sequence (P35372 whole entry): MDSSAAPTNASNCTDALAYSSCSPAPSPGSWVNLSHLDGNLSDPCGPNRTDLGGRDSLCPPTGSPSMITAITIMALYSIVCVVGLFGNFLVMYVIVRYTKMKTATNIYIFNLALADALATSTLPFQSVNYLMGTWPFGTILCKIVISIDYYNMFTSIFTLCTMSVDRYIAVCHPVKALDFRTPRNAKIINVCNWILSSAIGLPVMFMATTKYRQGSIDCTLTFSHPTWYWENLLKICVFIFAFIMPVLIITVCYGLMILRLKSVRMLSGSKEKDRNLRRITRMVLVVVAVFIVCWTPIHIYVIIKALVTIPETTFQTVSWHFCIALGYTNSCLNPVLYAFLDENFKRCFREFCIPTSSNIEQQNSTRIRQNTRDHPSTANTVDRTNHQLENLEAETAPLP

[4] = target: Delta-type opioid receptor (Homo sapiens, UniProt P41143); experiment: Inhibition of DOR (unknown origin)
Delta-type opioid receptor, sequence (P41143 whole entry): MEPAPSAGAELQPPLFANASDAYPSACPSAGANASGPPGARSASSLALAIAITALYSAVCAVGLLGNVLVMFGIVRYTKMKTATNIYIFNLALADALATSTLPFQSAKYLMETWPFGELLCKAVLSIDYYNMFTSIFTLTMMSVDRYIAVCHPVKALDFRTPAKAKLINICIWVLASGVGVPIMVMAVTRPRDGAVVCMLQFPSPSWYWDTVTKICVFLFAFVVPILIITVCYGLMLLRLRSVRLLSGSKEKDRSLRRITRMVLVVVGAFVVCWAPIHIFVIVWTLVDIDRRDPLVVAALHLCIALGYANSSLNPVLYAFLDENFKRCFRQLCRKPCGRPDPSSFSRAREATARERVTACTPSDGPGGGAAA

[5] = Cytotoxicity in human Fa2N-4 cells after 24 hrs; type: cell-based; settings: fa2n-4, 24 h, read-out: LC50 (the source's name)
Method in brief: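 Fa2N-4 cells are immortalized human hepatocytes. Compounds were exposed for 24 hours. Readout is the LC50 (μM).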

[6] = Metabolic stability in mouse liver microsomes assessed as compound remaining at 1hr; type: ADME, Microsome; settings: read-out: Stability
Method in brief: (§2)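 Compound stability in human or mouse liver homogenate/microsomes, given as % remaining at 1 hr, run in triplicate.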

[7] = Metabolic stability in human liver microsomes assessed as compound remaining at 1 hr; type: ADME; settings: read-out: Stability; method in brief: as §2
[8] = Metabolic stability in human plasma assessed as compound remaining at 3 hrs; type: ADME, cell-free; settings: read-out: Stability
[9] = Metabolic stability in mouse plasma assessed as compound remaining at 3 hrs; type: ADME, cell-free; settings: read-out: Stability
[10] = Plasma protein binding in mouse at 10 uM; type: ADME, cell-free
Method in brief: (§3)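 Plasma protein binding in human or mouse plasma at 1 μM and 10 μM compound, given as % bound.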

[11] = Plasma protein binding in human at 10 uM; type: ADME, cell-free; method in brief: as §3
[12] = Plasma protein binding in mouse at 1 uM; type: ADME, cell-free; method in brief: as §3
[13] = Blood brain permeability of the compound at donor and acceptor pH 7.4 by PAMPA; type: ADME
[14] = Plasma protein binding in human at 1 uM; type: ADME, cell-free; method in brief: as §3
[15] = target: Sodium-dependent dopamine transporter (Homo sapiens, UniProt Q01959); experiment: Inhibition of DAT (unknown origin)
Sodium-dependent dopamine transporter, sequence (Q01959 whole entry): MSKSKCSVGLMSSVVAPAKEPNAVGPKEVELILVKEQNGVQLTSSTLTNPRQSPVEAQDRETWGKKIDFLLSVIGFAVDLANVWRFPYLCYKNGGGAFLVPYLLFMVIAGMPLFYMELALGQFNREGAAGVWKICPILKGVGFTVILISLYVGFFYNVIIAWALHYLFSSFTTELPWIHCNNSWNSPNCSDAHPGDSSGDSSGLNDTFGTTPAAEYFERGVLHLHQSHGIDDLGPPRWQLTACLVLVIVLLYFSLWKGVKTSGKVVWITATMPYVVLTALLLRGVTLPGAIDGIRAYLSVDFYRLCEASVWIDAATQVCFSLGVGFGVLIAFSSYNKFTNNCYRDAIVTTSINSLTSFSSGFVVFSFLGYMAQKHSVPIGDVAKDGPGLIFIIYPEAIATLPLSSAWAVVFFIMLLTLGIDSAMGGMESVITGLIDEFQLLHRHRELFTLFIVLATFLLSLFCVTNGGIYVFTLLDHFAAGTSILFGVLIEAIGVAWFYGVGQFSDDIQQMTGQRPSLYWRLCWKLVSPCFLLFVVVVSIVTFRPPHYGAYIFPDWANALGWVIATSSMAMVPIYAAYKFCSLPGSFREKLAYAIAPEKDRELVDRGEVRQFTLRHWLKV

[16] = target: T1, Neurotensin receptor type 1; experiment: Inhibition of NTS1 receptor (unknown origin)
Target sequence in this assay (P30989 whole entry): as the sequence (P30989 whole entry) above

[17] = Permeability of the compound at donor pH 6.2 and acceptor pH 7.4 by PAMPA; type: ADME
[18] = Permeability of the compound at donor pH 5.0 and acceptor pH 7.4 by PAMPA; type: ADME
[19] = Aqueous solubility of the compound in pION buffer at pH 7.4; type: physicochemical
[20] = Aqueous solubility of the compound in pION buffer at pH 6.2; type: physicochemical
[21] = Aqueous solubility of the compound in pION buffer at pH 5.0; type: physicochemical
[22] = target: T1, Neurotensin receptor type 1; experiment: Agonist activity at NTR1 (unknown origin) expressed in CHO cells assessed as Ca2+ mobilization by Fluo-4 NW dye-based fluorescence assay; type: functional, cell-based
Target sequence in this assay (P30989 whole entry): as above

[23] = target: T1, Neurotensin receptor type 1; experiment: Agonist activity at NTR1 (unknown origin) expressed in CHO-K1 cells coexpressing beta-arrestin/N-terminal deletion mutant of beta-galactosidase fusion protein by chemiluminescence assay; type: cell-based
Method in brief: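 DiscoveRx PathHunter format. CHO-K1 cells express NTR1 fused in frame to the small ProLink β-gal fragment, stably co-expressed with β-arrestin fused to the N-terminal-deletion β-gal enzyme acceptor. Receptor activation recruits β-arrestin, which forces fragment complementation into active β-gal. The resulting enzyme activity is read by chemiluminescence. EC50 and Emax are expressed as % of NT peptide response.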
Target sequence in this assay (P30989 whole entry, looked up, change not shown): as the sequence (P30989 whole entry) above

[24] = target: G-protein coupled receptor 35 (Homo sapiens, UniProt Q9HC97); experiment: Agonist activity at GPR35 in human U2OS cells after 1 hr by beta-arrestin GFP reporter gene assay; type: cell-based; method in brief: as §1
G-protein coupled receptor 35, sequence (Q9HC97 whole entry): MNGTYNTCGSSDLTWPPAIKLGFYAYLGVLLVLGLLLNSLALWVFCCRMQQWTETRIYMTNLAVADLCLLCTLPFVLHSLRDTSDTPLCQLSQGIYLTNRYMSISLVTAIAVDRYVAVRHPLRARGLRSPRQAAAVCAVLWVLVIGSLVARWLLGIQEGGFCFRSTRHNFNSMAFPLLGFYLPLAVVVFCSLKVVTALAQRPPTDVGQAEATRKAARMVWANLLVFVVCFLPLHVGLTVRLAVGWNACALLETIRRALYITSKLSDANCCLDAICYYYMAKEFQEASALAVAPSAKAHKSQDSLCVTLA

[25] = target: Neurotensin receptor type 2 (Homo sapiens, UniProt O95665); experiment: Agonist activity at NTR2 in human U2OS cells after 1 hr by beta-arrestin GFP reporter gene assay; type: cell-based; method in brief: as §1
Neurotensin receptor type 2, sequence (O95665 whole entry): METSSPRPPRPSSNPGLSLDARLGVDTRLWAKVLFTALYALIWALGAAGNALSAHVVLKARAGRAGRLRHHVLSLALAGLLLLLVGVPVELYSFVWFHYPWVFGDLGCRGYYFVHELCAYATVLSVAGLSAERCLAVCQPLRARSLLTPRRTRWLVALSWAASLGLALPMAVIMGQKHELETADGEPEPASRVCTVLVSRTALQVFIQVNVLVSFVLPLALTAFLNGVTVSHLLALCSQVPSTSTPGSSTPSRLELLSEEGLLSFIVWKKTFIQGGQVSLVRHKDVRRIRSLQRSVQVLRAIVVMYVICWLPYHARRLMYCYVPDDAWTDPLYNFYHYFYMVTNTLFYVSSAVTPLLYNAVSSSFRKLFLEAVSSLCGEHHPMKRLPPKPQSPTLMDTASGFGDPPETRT

[26] = target: T1, Neurotensin receptor type 1; experiment: Agonist activity at NTR1 (unknown origin) at 10 uM in presence of SR142948A
Method in brief: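 NTR1 activation is driven by agonist at 10 μM after preincubation with a known NTR1 antagonist. Antagonist inhibition of this activation is reported as IC50.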
Target sequence in this assay (P30989 whole entry): as the sequence (P30989 whole entry) above

[27] = Permeability of the compound at donor and acceptor pH 7.4 by PAMPA; type: ADME
[28] = target: T1, Neurotensin receptor type 1; experiment: Agonist activity at NTR1 (unknown origin) expressed in CHO cells assessed as Ca2+ mobilization by Fluo-4 NW dye-based fluorescence assay relative to NT peptide; type: functional, cell-based
[29] = target: T1, Neurotensin receptor type 1; experiment: Agonist activity at NTR1 (unknown origin) expressed in CHO-K1 cells coexpressing coexpressing beta-arrestin/N-terminal deletion mutant of beta-galactosidase fusion protein by chemiluminescence assay relative to NT peptide; type: cell-based
Method in brief: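 PathHunter complementation in CHO-K1 cells. NTR1 is fused to the ProLink small enzyme fragment and co-expressed with a β-arrestin fusion to the N-terminal-deleted β-gal enzyme acceptor. Activation drives β-arrestin binding and β-gal fragment complementation, and enzyme activity is read by chemiluminescence.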

SMILES: COc1cccc(OC)c1-c1cc(C(=O)NC2(C(=O)O)C3CC4CC(C3)CC2C4)nn1-c1ccnc2cc(Cl)ccc12 (stereo not drawn) [REMINERTANT]
- Emax [1]: 100%
- EC50 [2]: 31 µM

SMILES: CC(C)C[C@H](NC(=O)c1cn(-c2ccnc3cc(Cl)ccc23)c(-c2c(Cl)cccc2Cl)n1)C(=O)O
- Emax [1]: 80%
- EC50 [2]: 5.2 µM

SMILES: COc1cccc(OC)c1-c1cc(C(=O)NC2(C(=O)O)C3CC4CC(C3)CC2C4)nn1-c1ccc(C(=O)N(C)CCCN(C)C)cc1C(C)C (stereo not drawn)
- EC50 [2]: > 80 µM

SMILES: COc1cccc(OC)c1-c1nc(C(=O)N[C@@H](CC(C)C)C(=O)O)cn1-c1ccc(C)cc1
- EC50 [2]: > 80 µM

SMILES: CC(C)C[C@H](NC(=O)c1cn(-c2ccncc2)c(-c2ccccc2)n1)C(=O)O
- EC50 [2]: > 80 µM

SMILES: COc1ccccc1-c1cc(C(=O)N[C@H](CC(C)C)C(=O)O)nn1-c1ccnc2cc(Cl)ccc12
- Emax [1]: 98%
- EC50 [2]: 0.97 µM

SMILES: COc1cccc(OC)c1-c1cc(C(=O)N[C@@H](CC(C)C)C(=O)O)nn1-c1ccnc2cc(Cl)ccc12
- Ratio EC50 [3]: 5
- Ki (Mu-type opioid receptor): 3.4 µM
- Ki [4]: 5.2 µM
- CC50 [5]: > 50 µM
- remaining at 1 h [6]: 46%
- remaining at 1 h [7]: 76%
- remaining at 3 h [8]: 88.9%
- remaining at 3 h [9]: 70.7%
- PPB [10]: 97.1%
- PPB [11]: 99.7%
- PPB [12]: 96.6%
- permeability [13]: 4.8 ×10⁻⁶ cm/s
- PPB [14]: 99.6%
- Ki [15]: > 10 µM
- Ki [16]: 3.3 µM
- permeability [17]: 725 ×10⁻⁶ cm/s
- permeability [18]: 1270 ×10⁻⁶ cm/s
- solubility [19]: > 296 µM
- solubility [20]: > 296 µM
- solubility [21]: 113 µM (≈ 59.1 µg/mL)
- EC50 [22]: < 0.156 µM
- EC50 [23]: > 33 µM
- EC50 [24]: > 40 µM
- EC50 [25]: > 80 µM
- Emax [1]: 100%

SMILES: CC(C)C[C@H](NC(=O)c1cn(-c2ccnc3cc(Cl)ccc23)c(-c2ccccc2)n1)C(=O)O
- Emax [1]: 100%
- EC50 [2]: 72 µM

SMILES: COc1cccc(OC)c1-c1nc(C(=O)NC2(C(=O)O)C3CC4CC(C3)CC2C4)cn1-c1ccnc2cc(Cl)ccc12 (stereo not drawn)
- Emax [1]: 100%
- EC50 [2]: 46 µM

SMILES: COc1ccc(-c2nc(C(=O)N[C@@H](CC(C)C)C(=O)O)cn2-c2ccnc3cc(Cl)ccc23)c(OC)c1
- EC50 [2]: > 80 µM

SMILES: COc1cccc(OC)c1-c1nc(C(=O)N[C@H](CC(C)C)C(=O)O)cn1-c1ccnc2cc(Cl)ccc12
- Emax [1]: 50%
- EC50 [2]: 9.4 µM

SMILES: COc1cccc(OC)c1-c1nc(C(=O)N[C@@H](CC(C)C)C(=O)O)cn1-c1ccnc2cc(Cl)ccc12
- Ratio EC50 [3]: 5
- Activity [26]: inactive
- CC50 [5]: > 50 µM
- remaining at 1 h [6]: 59%
- remaining at 1 h [7]: 100%
- remaining at 3 h [8]: 100%
- remaining at 3 h [9]: 100%
- PPB [10]: 91.4%
- PPB [11]: 98.7%
- PPB [12]: 92.2%
- permeability [13]: 1.2 ×10⁻⁶ cm/s
- PPB [14]: 98.7%
- Ki [15]: > 10 µM
- Ki [16]: 10 µM
- permeability [27]: 6 ×10⁻⁶ cm/s
- permeability [17]: 17 ×10⁻⁶ cm/s
- permeability [18]: 363 ×10⁻⁶ cm/s
- solubility [19]: > 99 µM
- solubility [20]: > 99 µM
- solubility [21]: > 99 µM
- Emax [28]: 93%
- EC50 [22]: 0.298 µM
- Emax [29]: 100%
- EC50 [23]: 6.1 µM
- EC50 [24]: > 40 µM
- EC50 [25]: > 80 µM
- Emax [1]: 79%
- EC50 [2]: 2 µM

SMILES: COc1cccc(OC)c1-c1nc(C(=O)N[C@@H](CC(C)C)C(=O)O)cn1-c1cccc2ccccc12
- CC50 [5]: > 50 µM
- remaining at 1 h [6]: 76%
- remaining at 1 h [7]: 100%
- remaining at 3 h [8]: 76%
- remaining at 3 h [9]: 76%
- PPB [10]: 95.4%
- PPB [11]: 98%
- PPB [12]: 96.4%
- permeability [13]: 1.1 ×10⁻⁶ cm/s
- PPB [14]: 97.9%
- permeability [27]: 12 ×10⁻⁶ cm/s
- permeability [17]: 145 ×10⁻⁶ cm/s
- permeability [18]: 953 ×10⁻⁶ cm/s
- solubility [19]: > 297 µM
- solubility [20]: > 297 µM
- solubility [21]: 247 µM (≈ 120 µg/mL)
- Emax [1]: 93%
- EC50 [2]: 2.3 µM

SMILES: COc1ccccc1-c1nc(C(=O)N[C@@H](CC(C)C)C(=O)O)cn1-c1ccnc2cc(Cl)ccc12
- Emax [1]: 100%
- EC50 [2]: 56 µM

SMILES: Cc1cccc(C)c1-c1nc(C(=O)N[C@@H](CC(C)C)C(=O)O)cn1-c1ccnc2cc(Cl)ccc12
- Emax [1]: 78%
- EC50 [2]: 9.2 µM

SMILES: COc1cccc(OC)c1-c1nc(C(=O)N[C@@H](CC(C)C)C(=O)O)cn1-c1ccncc1
- Emax [1]: 100%
- EC50 [2]: 66 µM

SMILES: COc1ccccc1-c1nc(C(=O)N[C@@H](CC(C)C)C(=O)O)cn1-c1ccncc1
- EC50 [2]: > 80 µM

SMILES: COc1cccc(OC)c1-c1nc(C(=O)N[C@@H](CC(C)C)C(=O)O)cn1-c1ccnc2ccccc12
- Emax [1]: 59%
- EC50 [2]: 3.8 µM

SMILES: CC(C)C[C@H](NC(=O)c1cn(-c2ccnc3ccccc23)c(-c2ccccc2)n1)C(=O)O
- EC50 [2]: > 80 µM

SMILES: COc1ccccc1-c1nc(C(=O)N[C@@H](CC(C)C)C(=O)O)cn1-c1ccnc2ccccc12
- EC50 [2]: > 80 µM
